Test results published in ChEMBL document CHEMBL3272103, “Synthesis and central nervous system evaluation of some 5-alkoxy-3H-1,4-benzodiazepin-2(1H)-ones” (J Med Chem, 1977).

How the values were obtained:
Mus musculus [1] = assay: CNS depressant activity in ip dosed mouse assessed as docility; type: functional
Method in brief: (§1)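 Behavioral observation in ip-dosed mice per a modified literature method, scoring ataxia, docility or loss of righting reflex. Ten animals per dose; ED50 in mg/kg ip.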

Mus musculus [2] = assay: CNS depressant activity in ip dosed mouse assessed as reinduction of anesthesia measured as loss of righting reflex compound administered immediately post recovery from hexobarbital anesthesia; type: functional
Mus musculus [3] = assay: CNS depressant activity in ip dosed mouse assessed as ataxia; type: functional; method in brief: as §1
Mus musculus [4] = assay: CNS depressant activity in mouse assessed as reduction in amphetamine-induced locomotor activity at 50 mg/kg, ip; type: functional; set-up: scale not given: the % may be the effect or the level left; settings: route intraperitoneal
Method in brief: (§2)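 Mice given test compound ip alongside dl-amphetamine 4.0 mg/kg ip; locomotor activity recorded in photocell activity cages, five mice per group; expressed as % change in activity.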

[5] = Acute toxicity in ip dosed Wistar rat measured 2 hrs post dose; type: organism-based; settings: in vivo
Mus musculus [6] = assay: Anticonvulsant activity in ip dosed mouse assessed as inhibition of N-sulfamoylhexahydroazepine-induced seizure; type: functional
Method in brief: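 Mice dosed ip with test compound, then challenged with the convulsant N-sulfamoylhexahydroazepine; protection against seizures scored per a literature method. Ten animals per dose; ED50 derived in mg/kg ip.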

Mus musculus [7] = assay: CNS depressant activity in ip dosed mouse assessed as loss of righting reflex; type: functional; method in brief: as §1
Mus musculus [8] = assay: CNS depressant activity in ip dosed mouse assessed as induction of neurologic deficit by rotarod test; type: functional
Method in brief: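 Rotarod test per a literature method in ip-dosed mice; failure scored as neurological deficit. Ten animals per dose; ND50 in mg/kg ip.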

Mus musculus [9] = assay: CNS depressant activity in mouse assessed as reduction in amphetamine-induced locomotor activity at 18.8 mg/kg, ip; type: functional; set-up: scale not given: the % may be the effect or the level left; settings: route intraperitoneal
Method in brief: (§3)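 Locomotor activity of mice recorded in photocell activity cages after dl-amphetamine 4.0 mg/kg ip plus test compound ip at the stated dose. Five mice per group; result given as % change in activity.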

Mus musculus [10] = assay: CNS depressant activity in mouse assessed as reduction in amphetamine-induced locomotor activity at 51.2 mg/kg, ip; type: functional; set-up: scale not given: the % may be the effect or the level left; settings: route intraperitoneal; method in brief: as §3
Mus musculus [11] = assay: CNS depressant activity in mouse assessed as reduction in amphetamine-induced locomotor activity at 100 mg/kg, ip; type: functional; set-up: scale not given: the % may be the effect or the level left; settings: route intraperitoneal; method in brief: as §3
Mus musculus [12] = assay: CNS depressant activity in mouse assessed as reduction in amphetamine-induced locomotor activity at 25.6 mg/kg, ip; type: functional; set-up: scale not given: the % may be the effect or the level left; settings: route intraperitoneal; method in brief: as §3
Mus musculus [13] = assay: CNS depressant activity in mouse assessed as reduction in amphetamine-induced locomotor activity at 75 mg/kg, ip; type: functional; set-up: scale not given: the % may be the effect or the level left; settings: route intraperitoneal; method in brief: as §3
Mus musculus [14] = assay: CNS depressant activity in mouse assessed as reduction in amphetamine-induced locomotor activity at 150 mg/kg, ip; type: functional; set-up: scale not given: the % may be the effect or the level left; settings: route intraperitoneal; method in brief: as §3
Mus musculus [15] = assay: CNS depressant activity in mouse assessed as reduction in amphetamine-induced locomotor activity at 1.5 mg/kg, ip; type: functional; set-up: scale not given: the % may be the effect or the level left; settings: route intraperitoneal; method in brief: as §2

Row | SMILES | ED50 (Mus musculus [1]) | ED50 (Mus musculus [2]) | ED50 (Mus musculus [3]) | Activity (Mus musculus [4]) | LD50 at 2 h [5] | ED50 (Mus musculus [6]) | ED50 (Mus musculus [7]) | ED50 (Mus musculus [8]) | Activity (Mus musculus [9]) | Activity (Mus musculus [10]) | Activity (Mus musculus [11]) | Activity (Mus musculus [12]) | Activity (Mus musculus [13]) | Activity (Mus musculus [14]) | Activity (Mus musculus [15])
1 | COC1=NCC(=O)N(C)c2ccc(Cl)cc21 | 59.3 mg/kg | 16.5 mg/kg | 68 mg/kg | 50% | > 200 mg/kg | > 50 mg/kg | 300 mg/kg | – | – | – | – | – | – | – | –
2 | CCOC1=NCC(=O)N(C)c2ccc(Cl)cc21 | 42.8 mg/kg | 2.9 mg/kg | 45.3 mg/kg | – | 300 mg/kg | 35.2 mg/kg | 39.3 mg/kg | 68.5 mg/kg | 93% | – | – | – | – | – | –
3 | CN1C(=O)CN=C(OCCBr)c2cc(Cl)ccc21 | – | > 102 mg/kg | – | – | – | > 102 mg/kg | – | – | – | – | – | – | – | – | –
4 | CN1C(=O)CN=C(OCC(Cl)Cl)c2cc(Cl)ccc21 | – | 143 mg/kg | – | – | – | 128 mg/kg | – | – | – | – | – | – | – | – | –
5 | CN1C(=O)CN=C(OCC(F)(F)F)c2cc(Cl)ccc21 | – | > 102 mg/kg | – | – | – | > 102 mg/kg | – | – | – | 48% | – | – | – | – | –
6 | CCCOC1=NCC(=O)N(C)c2ccc(Cl)cc21 | 93.1 mg/kg | 19.2 mg/kg | 52.5 mg/kg | – | > 400 mg/kg | 38.2 mg/kg | 78.1 mg/kg | – | – | 50% | – | – | – | – | –
7 | CC(OC1=NCC(=O)N(C)c2ccc(Cl)cc21)C(F)(F)F (configuration not stated) | 130 mg/kg | > 200 mg/kg | 250 mg/kg | – | 300 mg/kg | 100 mg/kg | 288 mg/kg | 123 mg/kg | – | – | 73% | – | – | – | –
8 | C=CCOC1=NCC(=O)N(C)c2ccc(Cl)cc21 | – | 54.4 mg/kg | – | – | – | 63.9 mg/kg | – | – | – | 55% | – | – | – | – | –
9 | C#CCOC1=NCC(=O)N(C)c2ccc(Cl)cc21 | 20.8 mg/kg | 22.9 mg/kg | 22.7 mg/kg | – | 138 mg/kg | > 25 mg/kg | 28.5 mg/kg | – | – | – | – | 44% | – | – | –
10 | CN1C(=O)CN=C(Oc2ccccc2)c2cc(Cl)ccc21 | – | > 102 mg/kg | – | – | – | 50.1 mg/kg | – | – | – | 68% | – | – | – | – | –
11 | CN1C(=O)CN=C(Oc2ccccc2F)c2cc(Cl)ccc21 | 240 mg/kg | > 200 mg/kg | 240 mg/kg | – | 650 mg/kg | > 200 mg/kg | 428 mg/kg | 146 mg/kg | – | 45% | – | – | – | – | –
12 | Cc1cc(Cl)ccc1OC1=NCC(=O)N(C)c2ccc(Cl)cc21 | – | > 102 mg/kg | – | – | – | > 102 mg/kg | – | – | – | 36% | – | – | – | – | –
13 | CCOC1=NCC(=O)N(CC)c2ccc(Cl)cc21 | 100 mg/kg | 21.8 mg/kg | 100 mg/kg | – | 600 mg/kg | > 75 mg/kg | 600 mg/kg | – | – | – | – | – | 5% | – | –
14 | CCOC1=NCC(=O)N(c2ccccc2)c2ccc(Cl)cc21 | 300 mg/kg | > 150 mg/kg | 300 mg/kg | – | 650 mg/kg | > 150 mg/kg | 300 mg/kg | – | – | – | – | – | – | 50% | –
15 | CCOC1=NCC(=O)N(C)c2cc(Cl)ccc21 | 56.5 mg/kg | 38.4 mg/kg | 67.7 mg/kg | – | 600 mg/kg | 29.9 mg/kg | 74.4 mg/kg | 61.8 mg/kg | – | 50% | – | – | – | – | –
16 | CCOC1=NCC(=O)N(C)c2ccc([N+](=O)[O-])cc21 | 11.3 mg/kg | 9 mg/kg | 42.5 mg/kg | – | 600 mg/kg | 87.8 mg/kg | 37.5 mg/kg | 15.8 mg/kg | – | 27% | – | – | – | – | –
17 | CCOC1=NCC(=O)N(C)c2ccc(C)cc21 | 137 mg/kg | 18.4 mg/kg | 133 mg/kg | – | 300 mg/kg | > 102 mg/kg | 141 mg/kg | 87.6 mg/kg | – | 44% | – | – | – | – | –
18 | CCOC1=NCC(=O)N(C)c2c1cc(Cl)cc2[N+](=O)[O-] | – | > 102 mg/kg | – | – | – | > 102 mg/kg | – | – | – | 19% | – | – | – | – | –
19 | CN1C(=O)CNC(=O)c2cc(Cl)cc([N+](=O)[O-])c21 | – | > 102 mg/kg | – | – | – | > 102 mg/kg | – | – | – | 24% | – | – | – | – | –
20 | CN1C(=O)CNC(=O)c2cc(Cl)ccc21 | – | 39.4 mg/kg | – | – | – | > 100 mg/kg | – | – | – | – | 75% | – | – | – | –
21 | CN1C(=O)CNC(=O)c2ccc(Cl)cc21 | – | > 102 mg/kg | – | – | – | > 102 mg/kg | – | – | – | 30% | – | – | – | – | –
22 | CN1C(=O)CNC(=O)c2cc([N+](=O)[O-])ccc21 | – | > 102 mg/kg | – | – | – | > 102 mg/kg | – | – | – | 51% | – | – | – | – | –
23 | Cc1ccc2c(c1)C(=O)NCC(=O)N2C | – | > 102 mg/kg | – | – | – | > 102 mg/kg | – | – | – | 62% | – | – | – | – | –
24 | CN1C(=O)CN=C(c2ccccc2)c2cc(Cl)ccc21 [DIAZEPAM] | 4.1 mg/kg | 1.6 mg/kg | 21.9 mg/kg | 8% | – | 1.1 mg/kg | 8.9 mg/kg | 5.2 mg/kg | – | – | – | – | – | – | –
25 | O=C1CN=C(c2ccccc2)c2cc([N+](=O)[O-])ccc2N1 [NITRAZEPAM] | 1.5 mg/kg | 0.8 mg/kg | 1.5 mg/kg | – | 733 mg/kg | 1 mg/kg | 1.5 mg/kg | 0.5 mg/kg | – | – | – | – | – | – | 50%
